# HCV NS3 hel inh – blocks Hepatitis C virus NS3 helicase unwinding | hit rate 0.56% among 290,000 | inhibition, % at 10.9 µM | AID 1800 | NS3 helicase DNA unwinding, Cy5 molecular beacon fluorescence;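 active = inhibition above the mean of all tested compounds plus 3 SD, set per campaign, cut at about 35% in these data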
#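 Assay system – hepatitis C virus NS3 helicase domain fragment enzyme · Buffer or medium – MOPS pH 6.5, MgCl2, DTT, Tween20, BSA · Reagent – Cy5/quencher beacon DNA duplex and ATP to start · Compound – single 10.9 µM dose · Timing – 1 h at 25 °C · Technique – Cy5 beacon fluorescence read at start and 1 h · Measure – % inhibition of unwinding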
# VIM-2 inh – inhibitors of Pseudomonas aeruginosa VIM-2 metallo-beta-lactamase; purified VIM-2, nitrocefin hydrolysis, epi-absorbance fluorescence; inhibition, % at 5.6 µM; hit rate 0.89% among 290,000; AID 1527;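 active = inhibition above the mean of all tested compounds plus 3 SD, cutoff set per screening run, cut at about 7.5% in these data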;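 note: red hydrolysis product quenches plate fluorescence so inhibitors raise well fluorescence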
# DNA FID counter-1 – counter-screen for HCV NS3 helicase inhibitors: DNA intercalator displacement; DNA fluorescent intercalator displacement, fluorescence; inhibition, % at 7.9 µM; hit rate 0.17% among 290,000; AID 1845;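 note: higher means more ethidium bromide displaced from hairpin DNA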
# UBC9 SUMO inh – blocks human SUMOylation mediated by UBC9; inhibition, % at 35 µM; HTRF SUMOylation assay, SAE1/SAE2 + UBC9, in vitro; P63279; hit rate 0.36% among 290,000; in the data active = inhibition above about 50%, passing the limit was not always enough
# Target sequence (P63279 whole entry, looked up): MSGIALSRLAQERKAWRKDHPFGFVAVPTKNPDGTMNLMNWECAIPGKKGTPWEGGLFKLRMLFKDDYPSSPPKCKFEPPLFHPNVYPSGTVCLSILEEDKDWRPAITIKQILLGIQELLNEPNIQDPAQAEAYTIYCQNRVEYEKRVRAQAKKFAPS
# IMP-1 inhibitor – inhibitors of Pseudomonas aeruginosa IMP-1 metallo-beta-lactamase; purified IMP-1, nitrocefin hydrolysis, epi-absorbance fluorescence; inhibition, % at 5.6 µM; hit rate 0.45% among 290,000;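 active = inhibition above the mean plus 3 SD of all compounds in the same screening run, cut at about 4.5% in these data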
#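 assay system = purified recombinant IMP-1 metallo-beta-lactamase enzyme | schedule = 15 min preincubation plus 25 min reaction at 25 °C | signal = Epi-absorbance fluorescence, 480 nm excitation, 530 nm emission | read-out basis = percent inhibition from optical density relative to buffer-blank wells | controls = IMP-1 with DMSO as 0%, enzyme-free DMSO as 100%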
# NS3 helicase cf – confirmation of Hepatitis C virus NS3 helicase inhibitors; shares compounds with HCV NS3 hel inh; NS3 helicase DNA unwinding, Cy5 molecular beacon fluorescence; inhibition, % at 10.9 µM; hit rate 31% among 1,600;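 active = inhibition above the mean of all tested compounds plus 3 SD, cutoff set per campaign, cut at about 36% in these data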
# DNA FID counter-2 – intercalator displacement, NS3 helicase counter-screen. shares compounds with HCV NS3 hel inh. DNA fluorescent intercalator displacement, fluorescence. inhibition, % at 7.9 µM. hit rate 4% among 1,600. AID 1945;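 note: higher means more displacement of ethidium bromide from the DNA hairpin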
# FID counter DR – displaces fluorescent intercalator from DNA, HCV helicase counter-screen; shares compounds with HCV NS3 hel inh; fluorescent intercalator displacement from DNA, fluorescence; IC50, µM; 120 tested, under 10 active; call rule not given here
# Numbers stand for hits; – = inactive; · = no result shown. This is a sample that favours compounds with a hit; in the whole collection about 2.1% have one here. Cut-off read from the data, not from the text of the source, unless noted: active = inhibition above about 37%; inactive = the rest.
SMILES,HCV NS3 hel inh,VIM-2 inh,DNA FID counter-1,UBC9 SUMO inh,IMP-1 inhibitor,NS3 helicase cf,DNA FID counter-2,others
Cc1cc2oc(=O)cc(-c3cc4ccccc4o3)c2cc1O,39,–,–,·,6.0,–,–,
CC(=O)Nc1cccc(C(=O)N/N=C/c2c[nH]c3ccccc23)c1,–,–,–,–,–,·,·,
CS(=O)(=O)N1N=C(c2ccco2)CC1c1ccccc1Cl (stereo not given),36,–,–,–,–,–,–,
C=CCN1C(=O)c2cccc3c(N4CCCCC4)ccc(c23)C1=O,–,–,–,–,–,·,·,
Cc1ccc(C)c(S(=O)(=O)N2CCC(c3nc4c(nnn4Cc4ccc(F)cc4)c(=O)[nH]3)CC2)c1,–,–,–,–,–,·,·,
CCN(C(=O)N1CCOCC1)c1ccccc1C,–,–,–,–,–,·,·,
O=c1nc(/C=C/c2cccn2-c2ccc([N+](=O)[O-])cc2)cc(C(F)(F)F)[nH]1,64,–,–,–,–,–,–,
CC(C)CN1CCC(=O)N(CCSc2ccc(Br)cc2)CC1,·,·,·,–,·,·,·,
CC(C)(C)c1ccc2c(c1)OC(C(=O)N/N=C/c1ccc([N+](=O)[O-])o1)CO2 (stereo not given),51,–,–,–,–,–,–,
Cc1ccc(S(=O)(=O)NC(=O)c2cc(C)n(-c3ccc(N(C)C)cc3)c2C)cc1,42,–,–,–,–,–,–,
CC(C)Nc1ccc(Cl)cc1[N+](=O)[O-],41,–,–,–,–,–,–,
O=C(CCN1C(=O)/C(=C\C=C\c2ccccc2)SC1=S)Nc1cccc(C(=O)O)c1,–,–,–,–,–,·,·,
COC(=O)c1c(-c2ccco2)csc1NC(=O)C1CC=CCC1C(=O)O (stereo not given),36,–,–,–,–,–,–,
Cc1cc(C(=O)CSc2nnc(-c3ccco3)o2)c(C)n1CC1COc2ccccc2O1 (stereo not given),42,–,–,–,–,–,–,
CCOc1ccc(N2C(=O)CC(Sc3nc(CC(C)C)ccc3C#N)C2=O)cc1 (stereo not given),39,–,–,–,–,65,–,
Oc1ccccc1C1CC(c2cccs2)=NC(c2cccc(Br)c2)N1 (stereo not given),–,–,–,–,–,·,·,
O=C(O)c1ccc(Nc2c3ccccc3nc3ccccc23)cc1,–,–,–,–,–,·,·,
CCN(CC)S(=O)(=O)c1ccc(C)c(NC(=O)CN2CCN(C)CC2)c1,–,–,–,–,–,·,·,
O=S(=O)(NC1CCCCC1)c1ccc(Cl)s1,52,–,–,–,–,–,–,
CNC(=O)c1c(NC(=O)c2ccc(S(=O)(=O)N3CCCCC3)cc2)sc2c1CCN(C(C)C)C2,–,–,–,–,–,·,·,
Cc1coc2c(C)c3oc(=O)c4c(c3cc12)CCC4,–,–,–,·,–,·,·,
CCc1ccc(/C=C2\Oc3c(ccc(O)c3CN3CCN(C)CC3)C2=O)cc1,–,–,–,–,–,·,·,
NNC(=O)CCc1nc2ccccc2[nH]1,–,–,–,–,–,·,·,
O=C(NNC(=S)NC1CCCCC1)c1sc2ccccc2c1Cl,48,–,–,–,–,46,–,
COc1ccc(F)cc1S(=O)(=O)NCC(=O)NCc1cc(=O)n(C)c(=O)n1C,–,–,–,–,–,·,·,
SMILES,HCV NS3 hel inh,VIM-2 inh,DNA FID counter-1,UBC9 SUMO inh,IMP-1 inhibitor,NS3 helicase cf,DNA FID counter-2,others
CCCNC(=O)COC(=O)c1ccc(S(=O)(=O)N2CCCC2)cc1,50,–,–,–,–,–,–,
Cc1oc2c(c(C)cc3oc(=O)c(CC(=O)N[C@@H](CC(C)C)C(=O)O)c(C)c32)c1C,47,–,–,–,–,–,–,
Cc1ccc(N(CC(O)CN2CCCCC2)S(=O)(=O)c2ccccc2)cc1 (stereo not given),–,–,–,·,–,·,·,
Cc1c(Cl)cccc1NC(=O)c1ccccc1-c1ccccc1C(=O)O,–,–,–,–,–,·,·,
CC[C@@H](C)[C@H](NC(=O)Cc1c(C)c2cc3c(C)c(C)oc3c(C)c2oc1=O)C(=O)O,49,–,–,–,–,75,–,
O=C(CCl)Nc1nc(-c2ccco2)c(-c2ccco2)s1,61,–,–,82,–,63,–,FID counter DR=–
N#Cc1ccc(NC(=O)Cn2cnc(S(=O)(=O)N3CCCC3)c2)cc1,–,–,–,–,–,·,·,

# Source: PubChem BioAssay (several laboratories)
